The target in one series is Tubulin (Sus scrofa, UniProt P02554+P02550). The series is described as follows: Competitive binding affinity to pig brain tubulin colchicine binding site after 1 hr by mass spectrophotometric analysis in presence of colchicine. It is filed as tissue-based. Summed up:
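Porcine brain tubulin (1.0 mg/mL) in PIPES 80 mM, MgCl₂ 2 mM, EGTA 0.5 mM, pH 6.9, at 37 °C. Competitor was 0.1–100 μM for 1 h. Unbound ligand in the 30 kDa ultrafiltrate was measured by MS. Runs were in triplicate; IC50 came from a Hill fit.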

Series [1] relates to DU-145. The series is described as follows: Cell cycle arrest in human DU145 cells assessed as accumulation at G2/M phase at 0.005 uM after 24 hrs by propidium iodide staining-based FACS flow cytometric analysis. Format: functional. Summed up: (§1)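 DU145 cells were plated at 1.0×10⁶ per dish in DMEM/10% FBS and treated 24 h later with increasing concentrations. After 24 h, attached and floating cells were pooled and fixed in ice-cold 70% ethanol for at least 24 h. Cells were stained with propidium iodide (50 μg/mL) plus RNase A for 30 min at 37 °C, then read on a FACScan with cell-cycle modelling.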
In general terms: In flow cytometry, cells or beads pass a laser one at a time.

Series [2] in a line: Cytotoxicity against human HepG2 cells after 4 hrs by Alamar Blue assay. Format: cell-based. The settings on record: read-out: LD50.
The subject of another series is MIA PaCa-2. The series is described as follows: Antitumor activity against human MIAPaCa2 cells assessed as inhibition of anchorage-independent growth after 3 weeks by NBT staining-based soft agar assay. It is filed as functional, cell-based. The essentials:
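MIA-PaCa-2 cells (1.0×10⁵) in growth medium with compound were mixed into 0.4% Noble top agar over a 0.8% bottom layer. Each concentration was plated in triplicate. Plates were incubated 3 weeks at 37 °C, 5% CO₂, then stained with 0.05% nitroblue tetrazolium for 48 h and photographed.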

Series [3] can be described thus: Cytotoxicity against human H80 cells after 96 hrs by trypan blue exclusion assay. It is filed as functional. The note with it: H80, 96 h. The essentials:
(§2)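 Cells were grown in DMEM or RPMI with 10% FBS and plated at 2.5×10⁴ cells/well in 12-well dishes. Compounds were added 24 h later at various concentrations. After 96 h, viable cells were counted by trypan blue exclusion from duplicate wells. Results are the mean of two independent experiments.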

For a further series, the system named is Mus musculus. The series is described as follows: Oral bioavailability in ICR mouse at 5 mg/kg by LC-MS/MS analysis. Format: ADME, organism-based. The settings on record: in vivo. The essentials: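 Male ICR mice, 6–8 weeks old (N=3 per group), with a carotid artery cannula implanted one day before dosing. Dosed at 5 mg/kg in NMP:PEG300:water (1:4:5) as an IV bolus or by oral gavage. Blood drawn at 2–360 min; plasma protein-precipitated with acetonitrile containing internal standard, assayed by LC/MS/MS; noncompartmental analysis.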

The target of a further series is Tubulin (Sus scrofa) (UniProt P02554+P02550). The series is described as follows: Competitive binding affinity to pig brain tubulin vinblastine binding site at 0.1 to 100 uM after 1 hr by mass spectrophotometric analysis in presence of vinblastine. The essentials:
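Porcine brain tubulin (1.0 mg/mL) in PIPES 80 mM, MgCl₂ 2 mM, EGTA 0.5 mM, pH 6.9, at 37 °C. […] Competitor was 0.1–100 μM for 1 h. Unbound ligand in the 30 kDa ultrafiltrate was measured by MS. Runs were in triplicate; IC50 came from a Hill fit.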

In the next series the test system is BT-474. The series is described as follows: Cytotoxicity against human BT474 cells after 96 hrs by trypan blue exclusion assay. Format: functional. The note with it: BT-474, 96 h. The essentials: as §2
The test system of the next series is MES-SA. The series is described as follows: Resistance factor, ratio of GI50 for multidrug-resistant human MES-SA/Dx5 cells to GI50 for human MES-SA cells. Format: functional.
Another series has as its system K562. The series is described as follows: Cytotoxicity against human K562 cells after 96 hrs by trypan blue exclusion assay. Format: functional, cell-based. The essentials: as §2
Series [4] has as its system DU-145. The series is described as follows: Cell cycle arrest in human DU145 cells assessed as accumulation at G2/M phase after 24 hrs by propidium iodide staining-based FACS flow cytometric analysis. It is filed as functional. The essentials: as §1
In series [5] the test system is MDCK. The series is described as follows: Efflux ratio of permeability from basolateral to apical over apical to basolateral side in MDCK cells expressing MDR-1. The note with it: dog.
Series [6] relates to DU-145. The series is described as follows: Mitotoic arrest in human DU145 cells assessed as appearance of abnormal spindles at 25 nM after 24 hrs by FITC and propidium iodide staining-based confocal laser microscopic analysis. It is filed as functional, cell-based. The essentials:
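DU145 cells on glass coverslips were treated with 0.025 μM compound or DMSO for 24 h and fixed in 4% paraformaldehyde. After blocking and permeabilizing in PBS with 10% FBS and 0.1% Triton X-100, they were stained with FITC anti-α-tubulin (DM1A) for 1 h at 37 °C and with propidium iodide 1 μg/mL. Imaging was by confocal microscopy, 60× objective, as z-sections.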

The test system of series [7] is DU-145. The series is described as follows: Mitotoic arrest in human DU145 cells assessed as complete loss of coordination in mitotic spindle assembly at 25 nM after 24 hrs by FITC and propidium iodide staining-based confocal laser microscopic analysis. It is filed as functional, cell-based. The essentials:
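DU145 cells grown on glass coverslips, exposed to 0.025 μM for 24 h, fixed in 4% paraformaldehyde, permeabilized in PBS with 10% FBS/0.1% Triton X-100, stained with FITC-conjugated anti-α-tubulin (DM1A, 1 h, 37 °C) and propidium iodide (1 μg/mL, 5 min), then imaged by confocal microscopy (60× objective, XYZ-sectioning); DMSO-treated cells as vehicle.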

A short description of series [8]: Cytotoxicity against human NAMALWA cells after 96 hrs by trypan blue exclusion assay. Format: functional. The note with it: NAMALVA. The essentials: as §2
In series [9] the test system is DU-145. The series is described as follows: Cell cycle arrest in human DU145 cells assessed as accumulation at subG1 phase at 0.005 to 0.02 uM after 24 hrs by propidium iodide staining-based FACS flow cytometric analysis. Format: functional. The essentials: as §1
Series [10] concerns DU-145. The series is described as follows: Induction of apoptosis in human DU145 cells assessed as increase in PARP cleavage at 10 to 20 nM after 24 to 72 hrs by Western blotting analysis. Format: functional, cell-based. The essentials: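 DU145 cells were plated at 1.0×10⁶ per plate and treated 24 h later with DMSO or increasing concentrations, then harvested at set time points. Cells were lysed in 0.1% Triton X-100 buffer with protease inhibitors. Equal protein was run on 10% SDS-PAGE, blotted with anti-PARP and detected with IRDye 800 secondary on Odyssey.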

Series [11] has as its system MDCK. The series is described as follows: Apparent permeability from apical to basolateral side in MDCK cells expressing MDR-1 at 10 uM after 90 mins by LC-MS/MS analysis. Format: ADME, cell-based, Canis lupus familiaris. The settings on record: dog, 1.5 h. Summed up: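 MDCK-MDR1 (Pgp-expressing) monolayers were used 3–4 days post-seeding, only if TEER exceeded 1000 Ω·cm² before and after the run. Compound starting concentration was 10 μM. Transport was measured A→B and B→A over 90 min and quantified by LC/MS/MS. Apparent permeabilities gave the efflux ratio.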

The next series concerns Plasma. The series is described as follows: Plasma protein binding in dog at 10 to 50 uM by equilibrium dialysis. Format: ADME, cell-free, Canis lupus familiaris. In general terms: Equilibrium dialysis compares concentrations on both sides of a semipermeable membrane.
In a further series the test system is BT-20. The series is described as follows: Antitumor activity against human BT20 cells xenografted in NCR-nu/nu mouse assessed as reduction in tumor volume at 20 mg/kg, ip treated 3 times a week for 2 weeks measured on alternate days for 14 days. Also on record: dose 20 mg/kg. Format: functional, organism-based. The essentials: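 Female athymic NCr-nu/nu mice were implanted subcutaneously in the hind leg with 0.5–1.0×10⁷ BT20 cells. Mice were paired once tumours reached about 100–150 mm³ (vehicle N=7, treated N=8). Dosing was 20 mg/kg IP in DMSO (0.1 mL), 3×/week for 2 weeks. Calipers measured two dimensions; volume = L×S²×π/6. Body weight was recorded at each measurement.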
In general terms: In xenograft studies the graft and the host belong to different species.

Activity calls are given as the source filed them. No cut-off for these calls is given here.

Consider `COc1cc(OC)c(/C=C/S(=O)(=O)Nc2ccc(OC)c(N)c2)c(OC)c1`, for which the IC50 (as a rule, the midpoint of a concentration-inhibition curve) on Tubulin came to 3.68 µM; with K562 (K562, 96 h), 0.003 µM. Moreover, the result with DU-145 [1], in the series on DU-145 [6], in the series on DU-145 [7], with DU-145 [9], in the series with DU-145 [10] and with BT-20 was Active. The CC50 at 4 h in series [2] was over 1000 µM. The inhibition result in the series on MIA PaCa-2 is “Dose-dependent effect”. Also, the concentration for 50% growth inhibition (GI50) (usually the concentration that inhibits growth by half) in series [3] turned out to be 0.004 µM; in the series with BT-474 it was 0.01 µM; in the series with K562 (K562, 96 h) it was 0.003 µM; in series [8] it was 0.008 µM. Moreover, the F in the series on Mus musculus came to 34%. The outcome at Tubulin (Sus scrofa) was inactive. Moreover, in the series on MES-SA, the RatioGI50 was determined as 1.6. Further, the Activity result in the series on K562 and in the series with DU-145 [4] was “Dose-dependent effect” in each case. Besides, in the series with MDCK [5], the Ratio was 7.9. Moreover, in the series with MDCK [11], the apparent permeability (Papp) (usually the rate of passage across a membrane or cell layer, normalised by area and donor concentration) came to 9.1 ×10⁻⁶ cm/s. This molecule also registered a PPB in the series with Plasma of 98.48%.

The values are drawn from ChEMBL document CHEMBL2396655, “Design, synthesis, and biological evaluation of (E)-N-aryl-2-arylethenesulfonamide analogues as potent and orally bioavailable microtubule-targeted anticancer agents” (J Med Chem, 2013).
